Assay outcomes (PubChem)
The list is not random: actives were taken first. Their share in the collection is about 2.2%.
rRNA inh HTS: selective bacterial rRNA inhibition in E. coli | E. coli WT GFP vs humanized-ribosome RFP mutants, fluorescence, 24 h; stronger effect = lower value; DMSO median 0, no signal -100 | GFP signal change (wild-type ribosome), % (no concentration beside the values) | 1.6% of 350,000 active | AID 720706;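 active = significant combined selectivity score with lowered wild-type GFP, culture density cut under 30%, mutant RFP and density less affected; inactive = any of these conditions unmet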
ERp5 inh: inhibitors of human ERp5 | inhibition, % at 9.99 µM | Q15084 | ERp5 insulin aggregation, absorbance 650 nm, 90 min | 0.05% of 350,000 active;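 active = mean replicate inhibition above about 25%, with every replicate also reaching it, limit read from the data, passing the limit was not always enough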
PvdQ inh: blocks Pseudomonas aeruginosa PvdQ acylase activity | purified PvdQ acylase, fluorescence plate reader | 0.063% of 340,000 active | inhibition, % at 10 µM | AID 488965; in the data active = inhibition above about 30%, passing the limit was not always enough;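 note: 0% = vehicle neutral wells and 100% = reference inhibitor wells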
FN deposit inh: fibronectin deposition inhibition | AH1F fibroblasts, Alexa488-fibronectin deposition fluorescence, overnight | inhibition, % at 12.6 µM | 0.086% of 350,000 active | AID 743247;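 active = mean inhibition across replicates of 30% or more, regardless of how many single replicates reach that level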;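 note: positive control wells lacked labelled fibronectin entirely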
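Assay system: AH1F fibroblast monolayer, labelled fibronectin deposition. Amount: 10000 cells per well. Also added: labelled fibronectin 24 nM. Compound: single-point pinned compound. Incubation: cell attachment 1 h, compound and FN exposure overnight. Detection: fluorescence after three HBSS washes, excitation 485 nm, emission 525 nm. Read-out: inhibition of fibronectin deposition signal.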
Env fusion inh: blocks HIV Env-driven cell-cell fusion; HeLa-JRFL Env/CEM21 cell fusion, luciferase; inhibition, % at 12.3 µM; 1.1% of 360,000 active;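 active = mean replicate inhibition score of at least 50 and every replicate individually at or above 50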;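 note: 0% = plate neutral controls and 100% = maraviroc near 300 nM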
PDI turbidity: PDI (human) enzyme inhibition. P07237. AID 588391. 0.052% of 350,000 active. inhibition, % at 10 µM. PDI insulin aggregation turbidity, A650, 90 min;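 active = mean inhibition across replicates of 30% or more, whatever share of single replicates reach that level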
Target sequence (P07237 whole entry, looked up): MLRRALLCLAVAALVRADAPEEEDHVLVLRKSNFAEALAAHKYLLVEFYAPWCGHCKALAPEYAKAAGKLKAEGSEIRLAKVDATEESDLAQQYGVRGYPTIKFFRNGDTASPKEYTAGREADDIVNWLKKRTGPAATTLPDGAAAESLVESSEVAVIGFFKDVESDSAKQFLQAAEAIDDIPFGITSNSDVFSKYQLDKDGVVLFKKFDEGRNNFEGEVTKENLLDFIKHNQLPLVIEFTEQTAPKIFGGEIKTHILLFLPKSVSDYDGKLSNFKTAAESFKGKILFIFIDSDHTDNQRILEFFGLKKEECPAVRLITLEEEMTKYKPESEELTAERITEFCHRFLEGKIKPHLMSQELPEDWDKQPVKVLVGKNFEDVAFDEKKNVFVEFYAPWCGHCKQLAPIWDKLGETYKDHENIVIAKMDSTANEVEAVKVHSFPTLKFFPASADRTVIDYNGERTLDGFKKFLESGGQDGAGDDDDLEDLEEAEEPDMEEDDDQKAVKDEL
* marks the source's active call; other numbers are inactive results; [ ] = another dose, or the depositor's remark.

C/C=C/c1ccc2c(c1)O[C@@H](CN(C)C(=O)C1CCOCC1)[C@@H](C)CN([C@H](C)CO)S2(=O)=O was read as rRNA inh HTS -2, ERp5 inh -4, FN deposit inh 7 and Env fusion inh 16[16.7 µM].
Screening COc1ccc2c3c(n(C)c2c1)[C@@H](CO)N(Cc1nccs1)CC31CCN(C(C)=O)CC1 returned rRNA inh HTS -1.
Screening O=C(O)c1ccccc1NS(=O)(=O)c1ccc(N/N=C/c2ccc(O)c(O)c2)c([N+](=O)[O-])c1 returned rRNA inh HTS -25*, ERp5 inh 1, PvdQ inh 2, FN deposit inh -11, Env fusion inh 2 and PDI turbidity -6.
For CC1=C(C)/C(=N\OS(=O)(=O)c2ccc(C)cc2)C=CC1=O the results were PvdQ inh 22, FN deposit inh 33*, Env fusion inh -298 and PDI turbidity 4.
Cc1cccc(S(=O)(=O)N2CCCCN3[C@@H](CO)[C@H](c4ccc(C#CC(C)C)cc4)[C@@H]3C2)c1 was read as rRNA inh HTS -42* and ERp5 inh -9.
`OC(c1ccccc1)(C1CCCCC1)C(CN1CCOCC1)c1ccccc1` (configuration not stated) gave rRNA inh HTS -11, ERp5 inh 0, PvdQ inh -1, FN deposit inh -2, Env fusion inh 33 and PDI turbidity 11.
Screening Cn1nc(C2CC2)cc1NC(=O)C1(C)CCN1C(=O)CC(c1ccccc1)c1ccccc1 (configuration not stated) returned rRNA inh HTS -1, ERp5 inh 5, FN deposit inh -6 and PDI turbidity 4.
Screening Cc1cc(N2C(=O)C(O)=C(C(=O)c3cc4ccccc4o3)C2c2cccc(Cl)c2)no1 (configuration not stated) returned rRNA inh HTS -2, ERp5 inh 2, PvdQ inh -7, FN deposit inh -1, Env fusion inh 8 and PDI turbidity -5.
Screening O=C(Nc1cc(F)ccc1F)N[C@H]1CC[C@@H](CCn2cc(C3CC3)nn2)O[C@H]1CO returned rRNA inh HTS 3, ERp5 inh 0, FN deposit inh -4 and Env fusion inh 0[16.7 µM].
`O=c1oc2ccccc2c(N2CCCC2)c1CN1CCCC1` gave rRNA inh HTS -18*, ERp5 inh -2, PvdQ inh 4 and PDI turbidity 5.
COc1cc(NC(=O)CSCC(=O)Nc2cccc(C(F)(F)F)c2)c(Cl)cc1Cl was read as rRNA inh HTS -31*, ERp5 inh 6, PvdQ inh 5 and PDI turbidity -1.
Screening COc1ccc(C(=O)C(CN2CCOCC2)c2ccccc2)cc1 (configuration not stated) returned rRNA inh HTS -50*, ERp5 inh 10, PvdQ inh 19 and PDI turbidity 1.
Screening COc1ccc(Nc2c(CCc3ccccc3)nc3nc(C)cc(C)n23)cc1 returned rRNA inh HTS -4, ERp5 inh -5, FN deposit inh 11 and Env fusion inh 85*.
For Cn1cccc1-c1cc(C(=O)N/N=C/c2ccc(F)cc2)[nH]n1 the results were rRNA inh HTS -13, ERp5 inh 6, PvdQ inh 14, FN deposit inh -1, Env fusion inh 10 and PDI turbidity 11.
Screening Cc1cccc(N2CCN(C(=O)c3cccc(S(=O)(=O)N4CCCCC4)c3)CC2)c1C returned rRNA inh HTS 13, ERp5 inh 4, PvdQ inh -15, FN deposit inh 6, Env fusion inh 64* and PDI turbidity 10.
O=C(NCC1CCCCC1)[C@@H]1[C@@H](CO)[C@@H]2Cn3c(ccc(-c4ccccc4)c3=O)[C@H]1N2 was read as rRNA inh HTS -3 and ERp5 inh 3.
For O=C(O)c1cccc(NN=C2c3ccccc3-c3ccccc32)c1 the results were rRNA inh HTS -53*, ERp5 inh 0, PvdQ inh -13, Env fusion inh 0 and PDI turbidity 2.
O=C(NNc1c2ccccc2nc2ccccc12)C(O)c1ccccc1 (configuration not stated) was read as rRNA inh HTS -27*, ERp5 inh -1, PvdQ inh -18, FN deposit inh -31, Env fusion inh 5 and PDI turbidity 0.
For O=[N+]([O-])c1cccc(N=NN(CCO)c2cccc([N+](=O)[O-])c2)c1 the results were PvdQ inh 4 and PDI turbidity -6.
`O=C(NCC1CC1)[C@@H]1[C@@H](CO)[C@@H]2Cn3c(ccc(-c4ccccc4F)c3=O)[C@H]1N2Cc1cccnc1` gave rRNA inh HTS 0, ERp5 inh -2 and Env fusion inh 19[16.7 µM].
`COC(=O)c1ccsc1NC(=O)C1COc2ccccc2O1` (configuration not stated) gave rRNA inh HTS -32*, ERp5 inh -3, PvdQ inh -23, FN deposit inh 8, Env fusion inh -12 and PDI turbidity 3.
Screening O=C1c2ccccc2C(c2nnnn2-c2ccc3c(c2)OCCO3)N1CCc1ccc(O)cc1 (configuration not stated) returned rRNA inh HTS -13, ERp5 inh -4, FN deposit inh -1 and Env fusion inh 12.
For O=C(Nc1ccccc1N1CCCC1)C1CC(=O)N(Cc2ccccc2)C1 (configuration not stated) the results were rRNA inh HTS -7, ERp5 inh -2, PvdQ inh -14, FN deposit inh 3, Env fusion inh -37 and PDI turbidity -6.
For COCC(=O)N(C)C[C@H]1Oc2cc(-c3ccc(C)cc3)ccc2S(=O)(=O)N([C@H](C)CO)C[C@@H]1C the results were rRNA inh HTS -8, ERp5 inh -6, FN deposit inh -7 and Env fusion inh -1[16.7 µM].
`CN(CC(=O)Nc1cccc(Cl)c1)S(=O)(=O)c1ccc2[nH]c(=O)oc2c1` gave rRNA inh HTS -25*, ERp5 inh -1, PvdQ inh -9, FN deposit inh 9, Env fusion inh -1 and PDI turbidity 5.
C[C@@H]1CN([C@H](C)CO)C(=O)Cc2cc(NC(=O)CCN3CCOCC3)ccc2O[C@@H]1CN(C)C was read as rRNA inh HTS 3 and ERp5 inh -4.
Screening CCOC(=O)C1=C(C)N=C2c3ccccc3C(=O)C2C1c1ccc(Cl)cc1 (configuration not stated) returned PvdQ inh 7, FN deposit inh -6, Env fusion inh 84* and PDI turbidity -10.
For Cc1[nH]n(-c2ccccc2)c(=O)c1C(=O)c1ccccc1 the results were rRNA inh HTS -29, ERp5 inh 4, PvdQ inh 9, FN deposit inh -3, Env fusion inh -6 and PDI turbidity -13.
For Cc1ccccc1CN1[C@@H](Cc2ccccc2)COCCS1(=O)=O the results were PvdQ inh 5, FN deposit inh -14, Env fusion inh 20 and PDI turbidity -4.
`CC(c1ccccc1C(O)c1ccccc1)N(C)C` (configuration not stated) gave rRNA inh HTS 15, ERp5 inh 5, PvdQ inh -3 and PDI turbidity 0.
